In ChEMBL document CHEMBL4304755, “Diacetal Ditellurides as Highly Active and Selective Antiparasitic Agents toward Leishmania amazonensis” (ACS Med Chem Lett, 2019):

Assays:
[1] = tested on: Leishmania amazonensis; assay: Antileishmanial activity against promastigote stage of Leishmania amazonensis MHOM/BR/Josefa incubated for 72 hrs by XTT assay; format: functional, organism-based
How it was run: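 Promastigotes; IC50 is the concentration giving 50% growth inhibition. Values are mean ± SD of three separate experiments.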

[2] = Selectivity index, ratio of CC50 for mouse J774A1 cells to IC50 for promastigote stage of Leishmania amazonensis MHOM/BR/Josefa; format: toxicity; conditions: read-out: Ratio CC50/IC50
How it was run: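 SI is calculated as CC50 on J774A1 cells divided by the corresponding IC50 on promastigotes.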

[3] = tested on: Leishmania amazonensis; assay: Ratio of IC50 for miltefosine to IC50 for test compound for antileishmanial activity against promastigote stage of Leishmania amazonensis MHOM/BR/Josefa incubated for 72 hrs by XTT assay; format: functional
[4] = tested on: Leishmania amazonensis; assay: Antileishmanial activity against amastigotes stage of Leishmania amazonensis MHOM/BR/Josefa infected in BALB/c mouse peritoneal macrophage incubated for 48 hrs by Giemsa staining based microscopic method; format: functional, organism-based
How it was run: (§1)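 Intracellular amastigotes in macrophages and the matched macrophage cytotoxicity readout. Values are mean ± SD from three different experiments.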

[5] = Selectivity index, ratio of CC50 for BALB/c mouse peritoneal macrophage to IC50 for amastigotes stage of Leishmania amazonensis MHOM/BR/Josefa infected in BALB/c mouse peritoneal macrophage; format: toxicity; conditions: peritoneal macrophages, read-out: Ratio CC50/IC50
[6] = Cytotoxicity against BALB/c mouse peritoneal macrophages incubated for 48 hrs by MTT assay; format: cell-based, Peritoneal macrophage; how it was run: as §1
[7] = tested on: Leishmania chagasi; assay: Antileishmanial activity against amastigotes stage of Leishmania chagasi MHOM/BR/1972/LD infected in BALB/c mouse bone-marrow derived macrophages incubated for 3 days by hematoxylin-eosin staining based cell counting method; format: functional, organism-based; conditions: 72 h
[8] = tested on: Leishmania amazonensis; assay: Antileishmanial activity against promastigote stage of Leishmania amazonensis MHOM/BR/73/M2269 by erythrosine-B staining based Neubauer chamber based cell counting method; format: functional, organism-based

| SMILES | IC50 [1] [nM] | selectivity ratio [2] | Ratio IC50 [3] | IC50 [4] [nM] | selectivity ratio [5] | CC50 at 48 h [6] [nM] | IC50 [7] [nM] | IC50 [8] [nM] |
| --- | --- | --- | --- | --- | --- | --- | --- | --- |
| CC1(c2cccc([Te][Te]c3cccc(C4(C)OCCO4)c3)c2)OCCO1 | 900 | 25 | 20 | – | – | – | – | – |
| CC1(c2ccccc2[Te][Te]c2ccccc2C2(C)OCCO2)OCCO1 | 8000 | 2 | 3 | – | – | – | – | – |
| CC1(c2ccc([Te][Te]c3ccc(C4(C)OCCO4)cc3)cc2)OCCO1 | 900 | 194 | 20 | 500 | 18 | 8300 | – | – |
| COc1ccc([Te]2(Cl)OC3(CCCCC3)/C2=C\Cl)cc1 (stereo unspecified) | – | – | – | – | – | – | 500 | – |
| c1ccc([Te][Te]c2ccccc2)cc1 | 1400 | 42 | – | – | – | – | – | – |
| CCCCCCCCCCCCCCCCOP(=O)([O-])OCC[N+](C)(C)C [MILTEFOSINE] | 20700 | 3 | – | 1700 | 12 | 20300 | – | – |
| CC[N+](CC)(CC)Cc1ccccc1.ClC1=C[Te-](Cl)(Cl)(Cl)OC1 | – | – | – | – | – | – | – | 4000 |
